According to paper PMC5474437 (EBioMedicine, 2017):

Experiments:
[1] = target: human neutrophil peptide 1 (human); assay: SPR
[2] = test system: Apoe−/− HNP1tg/tg mice on high-fat diet; assay: Atherosclerotic lesions in aortic root, HNP1-transgenic Apoe−/− mice; type: in vivo, mouse; details: transgenic HNP1 expression, high-fat diet 4 weeks, Ly6G staining, n=10
Method in brief: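 Female Apoe−/− HNP1tg/tg mice (C57Bl/6 background, backcrossed ≥10 generations) fed high-fat diet (21% fat, 0.15% cholesterol) for 4 weeks. Frozen aortic root sections stained with anti-Ly6G (1A8, 1:100), then secondary antibody 30 min at room temperature, with DAPI nuclear counterstain. Images analysed by fluorescence microscopy.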

Apoe−/− HNP1tg/tg mice [3] = assay: Plasma lipids and FPLC lipoprotein fractions, HNP1-transgenic mice; type: in vivo, mouse; details: transgenic HNP1 expression
Method in brief: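 Female Apoe−/− HNP1tg/tg mice and Apoe−/− littermates were fed high-fat diet (21% fat, 0.15% cholesterol) for 4 weeks. Plasma was stored at −80 °C and triglycerides were measured enzymatically with a kit. For lipoprotein profiles, plasma from 10 animals per group was pooled (0.25 ml) and FPLC gel-filtered on two Superose 6 columns in series.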

Apoe−/− mice = assay: Plasma lipids after repeated HNP1 treatment; type: in vivo, mouse; details: 10 μg every other day i.v., 4 weeks, n = 8–11 per group
Method in brief: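 Female Apoe−/− mice on high-fat diet (21% fat, 0.15% cholesterol) for 8 weeks received peptide (10 μg i.v., every other day) or PBS i.v. over the last 4 weeks. Plasma triglycerides were measured enzymatically with a kit. Blood leukocytes were counted by flow cytometry after red cell lysis, using CD115/CD11b/CD45/Gr1 staining and counting beads. n = 8–11 per group; one-way ANOVA with Bonferroni test.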

Apoe−/− HNP1tg/tg mice [4] = assay: Blood cell counts by flow cytometry, HNP1-transgenic mice; type: in vivo, mouse; details: transgenic HNP1 expression, vs Apoe−/−, high-fat diet 4 weeks, n = 10
Method in brief: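 Female Apoe−/− HNP1tg/tg mice and Apoe−/− littermates (C57Bl/6 background, ≥10 backcross generations) fed high-fat diet (21% fat, 0.15% cholesterol) for 4 weeks. Blood red cells were lysed (150 mM NH4Cl, 10 mM KHCO3, 0.1 mM diNaEDTA, pH 7.4) and HBSS-washed. Cells were stained for CD115, CD11b, CD45 and Gr1 and analysed by flow cytometry; absolute counts came from counting beads.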

[5] = test system: plasma lipoprotein fractions (VLDL, LDL, HDL); assay: Dot blot of lipoprotein fractions of HNP1-treated mice; type: binding, mouse; details: HNP1 10 μg i.v., plasma after 24 h
Method in brief: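 Apoe−/− mice on high-fat diet received 10 μg i.v.; plasma collected after 24 h, pooled (10 animals per group, 0.25 ml) and fractionated by FPLC gel filtration on two Superose 6 columns in series. Fractions spotted on nitrocellulose, blocked in 1% milk/PBS (0.5–1.0 h, RT), probed overnight at 4 °C with anti-HNP1, ApoA, ApoB or ApoC3 (1:5000), HRP secondary 1:5000 (1 h, RT), ECL chemiluminescence.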

[6] = test system: plasma cholesterol / lipoproteins of hypercholesterolemic mice; assay: Precipitation of lipid-bound HNP1 from plasma with anti-HNP1 magnetic beads; type: binding, mouse; details: dot blot of precipitate
Method in brief: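 Anti-HNP monoclonal antibody (100 μg) coupled overnight at room temperature to 3.3 × 108 magnetic beads in 1 M ammonium sulfate. Washed beads, at 2 × 109 beads/ml, added to 50 μl plasma from hypercholesterolemic mice incubated with the peptide, then rotated overnight at room temperature. Beads removed; precipitated samples spotted on nitrocellulose and probed by chemiluminescent dot blot with apolipoprotein antibodies.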

HepG2 cells = assay: Lipid; type: cell-based, human
Method in brief: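 HepG2 cells were grown in DMEM with 10% heat-inactivated FCS at 37 °C, 5% CO2. Human LDL (50 μg/ml) was pre-incubated 30 min at 37 °C with peptide (1 μg/ml) or PBS vehicle. Cells were then exposed to LDL for 2 h. Oil Red O staining followed, and the eluted dye gave relative lipid content.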

[7] = test system: hepatocytes of C57BL/6 wild-type mice; assay: Liver perfusion, Dil-LDL uptake in hepatocytes, wild-type mice; type: in vivo, mouse; details: Dil-LDL 50 μg/ml with HNP1 10 μg/ml, 20 min, 2 ml/min, normocholesterolemic WT mice, flow cytometry, n = 3 per group
Method in brief: (§1)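 Anaesthetised mice underwent laparotomy with double-ligated vena cava. Portal vein cannulated; liver perfused 20 min at 2 ml/min with DiI-labelled human LDL (50 μg/ml) preincubated with 10 μg/ml peptide in PBS, or PBS alone. Liver minced, filtered (100 μm), spun 500 g 5 min, then 36% Percoll-HBSS 800 g 20 min. Top-phase hepatocytes analysed by flow cytometry as fold over background fluorescence; n = 3 per group, Mann-Whitney test.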

liver of Ldlr−/− mice = assay: Liver perfusion, Dil-LDL uptake, Ldlr−/− mice; type: in vivo, mouse; details: Dil-LDL 50 μg/ml with HNP1 10 μg/ml, 20 min, 2 ml/min, n = 3 per group
Method in brief: as §1

[8] = Plasma HNP1 levels in HNP1-transgenic mice, dot blot; type: in vivo, mouse; details: Apoe−/− HNP1tg/tg mice, high-fat diet 4 weeks, dot blot against recombinant HNP1
Method in brief: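 Plasma from female HNP1-transgenic Apoe−/− mice after 4 weeks high-fat diet was spotted onto nitrocellulose and blocked in 1% non-fat milk/PBS (0.5–1.0 h, RT). Blots were probed overnight at 4 °C with anti-HNP1 (1:5000), washed in PBS/0.05% Tween 20, then given HRP secondary (1:5000, 1 h, RT) and 3 × 15 min washes. ECL chemiluminescence was the read-out.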

mice expressing HNP1 = details: ref Abu-Fanne et al., 2016, cited from earlier work
Lp(a) = details: ref Bdeir et al., 1999; cited from earlier work

Substance | Kd [1] | Number of lesional neutrophils [2] | HDL-cholesterol (Apoe−/− HNP1tg/tg mice [3]; FPLC, pooled plasma of 10 animals per group) | Plasma triglyceride levels (Apoe−/− HNP1tg/tg mice [3]; high-fat diet 4 weeks, n=10) | Plasma cholesterol levels after repeated treatment (Apoe−/− mice; vs baseline, PBS not different from baseline) | Plasma triglyceride levels and blood leukocyte counts after repeated treatment (Apoe−/− mice) | Blood counts of leukocyte subpopulations (Apoe−/− HNP1tg/tg mice [4]) | Detection of HNP1 in lipoprotein fractions ([5]; FPLC fractions, dot blot) | Apolipoproteins in HNP1-positive fractions ([5]; antibodies to ApoA1, ApoB, ApoC3) | Apolipoproteins in anti-HNP1 precipitate [6] | HNP1-assisted LDL clearance after LDLR silencing (HepG2 cells; Ldlr siRNA 100 nM, 24 h, HepG2) | LDL uptake by HepG2 (HepG2 cells; human LDL 50 μg/ml, HNP1 1 μg/ml, 2 h, Oil Red O elution) | LDL uptake in hepatocytes (portal vein perfusion) [7] | LDL uptake in the liver (portal vein perfusion), Ldlr−/− (liver of Ldlr−/− mice) | Plasma HNP1 levels [8] | Total cholesterol and LDL plasma levels in mice expressing HNP1 (mice expressing HNP1; normocholesterolemic) | Lipid deposits in mice with transgenic HNP1 expression (mice expressing HNP1; prolonged periods of high fat diet feeding) | Interaction with Lp(a) (Lp(a))
human ApoB (from UniProt P04114 28-4563) (natural protein) | 2.45 nM | – | – | – | – | – | – | – | – | – | – | – | – | – | – | – | – | –
human ApoC3 (from UniProt P02656 21-99) (natural protein) | 0.0358 nM | – | – | – | – | – | – | – | – | – | – | – | – | – | – | – | – | –
human neutrophil peptide 1 [HNP1] | – | The number of lesional neutrophils was not affected | HDL-cholesterol remained unaffected | triglyceride levels remained unaffected | lowered plasma cholesterol levels below baseline levels | not affected by HNP1 treatment | comparable between the groups | only detected in VLDL and LDL fractions but not in HDL fractions | ApoB and ApoC3 were detected but not ApoA1 | precipitate stained positive for ApoB and ApoC3 | silencing of LDLR abrogated HNP1-assisted LDL clearance | strongly enhanced LDL uptake | vast increase of LDL uptake in hepatocytes | failed to stimulate LDL uptake in the liver | 0.5 to 1 µg/mL | total cholesterol levels as well as LDL plasma levels were reduced in mice expressing HNP1 | facilitated the development of very small lipid deposits | shown to interact with Lp(a)
